Data reported in ChEMBL document CHEMBL1153392, “Identification of a metabolically stable triazolopyrimidine-based dihydroorotate dehydrogenase inhibitor with antimalarial activity in mice” (J Med Chem, 2009).
Calls of active or inactive are those of the source. No cut-off for these calls is given here.

Columns and labels:
[1] = target: T1, Dihydroorotate dehydrogenase (Plasmodium falciparum, UniProt Q54A96); assay: Inhibition of Plasmodium falciparum DHODH
T1 sequence (Q54A96 whole entry): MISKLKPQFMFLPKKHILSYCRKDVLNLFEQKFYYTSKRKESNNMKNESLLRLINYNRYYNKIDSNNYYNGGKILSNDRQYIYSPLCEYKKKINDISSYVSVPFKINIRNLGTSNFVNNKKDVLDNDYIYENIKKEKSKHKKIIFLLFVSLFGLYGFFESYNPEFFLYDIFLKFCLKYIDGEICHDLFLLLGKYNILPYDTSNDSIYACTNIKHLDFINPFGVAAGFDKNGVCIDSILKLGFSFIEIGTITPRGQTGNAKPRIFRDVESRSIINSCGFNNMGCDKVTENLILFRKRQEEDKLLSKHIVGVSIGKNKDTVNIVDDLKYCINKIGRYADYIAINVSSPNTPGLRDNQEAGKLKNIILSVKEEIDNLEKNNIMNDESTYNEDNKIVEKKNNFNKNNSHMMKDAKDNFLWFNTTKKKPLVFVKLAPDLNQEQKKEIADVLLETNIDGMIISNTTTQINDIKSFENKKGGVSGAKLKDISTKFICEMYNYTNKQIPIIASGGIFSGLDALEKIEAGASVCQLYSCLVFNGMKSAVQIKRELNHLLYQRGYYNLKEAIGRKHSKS
Outline: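 Truncated soluble recombinant enzyme expressed in E. coli. Triplicate points per inhibitor concentration; IC50 from fit to Vi = Vo/(1+[I]/IC50).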

Plasmodium berghei [2] = assay: Inhibition of Plasmodium berghei ANKA DHODH
Outline: (§1)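 Truncated soluble enzyme expressed in E. coli and purified. DCIP (0.12 mM) reduction followed at 600 nm with 5-10 nM enzyme, 0.2 mM L-dihydroorotate and 0.02 mM CoQD in 100 mM HEPES pH 8.0, 150 mM NaCl, 10% glycerol, 0.1% Triton, 20 °C. Triplicate points per concentration; IC50 fitted.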

Plasmodium falciparum = assay: Antiplasmodial activity against Plasmodium falciparum 3D7 by [3H]hypoxanthine uptake; assay type: functional, organism-based
Outline: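 Proliferation of drug-treated infected erythrocytes measured by [3H]hypoxanthine uptake over a range of inhibitor concentrations, triplicate points per concentration. EC50 derived from a Hill-slope logistic fit.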

Liver microsomes [3] = settings: human, 1 µM
Liver microsomes [4] = settings: human, 1 µM; remark: listed apart in the source
[5] = target: Dihydroorotate dehydrogenase (quinone), mitochondrial (Homo sapiens, UniProt Q02127); assay: Inhibition of human DHODH; outline: as §1
Mus musculus [6] = assay: Plasma concentration in Swiss mouse at 50 mg/kg, po administered as single dose; assay type: ADME, organism-based; set-up: dose 50 mg/kg, route oral; settings: in vivo
Outline: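 Nonfasted male Swiss outbred mice, 23-33 g, fed ad libitum. Single oral gavage as a suspension in 0.5% CMC, 0.5% benzyl alcohol, 0.4% Tween-80. One cardiac-puncture blood sample per mouse per time point. Plasma analysed by LC-MS/MS after acetonitrile precipitation, with diazepam as internal standard and a plasma calibration curve. PK parameters taken from mean concentration-time profiles.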

Mus musculus [7] = assay: Toxicity in Plasmodium berghei NK65 infected BALB/c mice (Mus musculus) at 100 mg/kg, perorally administered every 4 hrs x 10 doses followed by every 6 hrs x 6 doses schedule; assay type: organism-based; set-up: dose 100 mg/kg, route oral; settings: in vivo, po
Outline: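 P. berghei-infected female BALB/c mice dosed by oral gavage in 0.5% CMC/0.4% Tween-80/0.5% benzyl alcohol. Tail bleeds and body weighing done daily. Animals monitored for ill effects and euthanized when the no-drug controls lost 20% of their pre-infection body weight.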

Plasmodium berghei [8] = assay: Antimalarial activity as reduced parasitaemia against Plasmodium berghei NK65 infected BALB/c mice (Mus musculus) at 100 mg/kg peroral dose at 10x4hrs then 6x6hrs; assay type: functional, organism-based; set-up: dose 100 mg/kg
Outline: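 Female BALB/c mice, 8-10 weeks old, infected ip with 2 × 10^7 infected erythrocytes 24 h before dosing; ≥0.1% parasitemia verified. Oral gavage in 0.5% CMC/0.4% Tween-80/0.5% benzyl alcohol every 4 h × 10 doses, then every 6 h × 6 doses (n = 6 per group), against vehicle controls. Parasitemia counted daily by light microscopy of Wright-Giemsa stained thin tail-blood smears.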

Sequence of Dihydroorotate dehydrogenase (quinone), mitochondrial (Q02127 whole entry): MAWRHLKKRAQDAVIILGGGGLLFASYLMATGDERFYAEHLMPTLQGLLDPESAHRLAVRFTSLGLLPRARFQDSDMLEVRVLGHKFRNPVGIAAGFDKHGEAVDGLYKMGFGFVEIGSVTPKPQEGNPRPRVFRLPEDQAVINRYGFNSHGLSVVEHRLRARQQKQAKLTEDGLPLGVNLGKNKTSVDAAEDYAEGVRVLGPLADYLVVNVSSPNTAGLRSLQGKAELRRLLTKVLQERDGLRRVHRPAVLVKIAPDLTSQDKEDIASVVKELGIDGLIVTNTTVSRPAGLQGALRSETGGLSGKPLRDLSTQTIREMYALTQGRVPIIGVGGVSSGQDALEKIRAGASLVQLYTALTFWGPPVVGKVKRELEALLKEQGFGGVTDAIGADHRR

| Structure (SMILES) | IC50 [1] [µM] | IC50 (Plasmodium berghei [2]) [µM] | EC50 (Plasmodium falciparum) [µM] | CL (Liver microsomes [3]) [µL/min/mg] | t1/2 (Liver microsomes [4]) [h] | IC50 [5] [µM] | concentration (Mus musculus [6]) [nM] | Activity (Mus musculus [7]) | Activity (Plasmodium berghei [8]) |
| --- | --- | --- | --- | --- | --- | --- | --- | --- | --- |
| Cc1ccc(Nc2cc(C)nc3ncnn23)cc1 | 4.2 | 16 | 6.4 | – | – | – | – | – | – |
| Cc1cc(Nc2c(F)c(F)cc(F)c2F)n2ncnc2n1 | > 100 | > 100 | > 50 | – | – | – | – | – | – |
| COc1ccc(Nc2cc(C)nc3ncnn23)cc1 | 4.6 | > 50 | 14 | – | – | – | – | – | – |
| Cc1cc(Nc2cccc(Cl)c2)n2ncnc2n1 | 1.4 | – | – | 38 | 0.75 | – | – | – | – |
| Cc1cc(Nc2ccc(Cc3ccccc3)cc2)n2ncnc2n1 | 2.2 | > 100 | 5 | – | – | – | – | – | – |
| Cc1cc(Nc2c(F)cccc2F)n2ncnc2n1 | > 100 | > 100 | > 50 | – | – | – | – | – | – |
| Cc1cc(Nc2ccc(Br)cc2)n2ncnc2n1 | 0.78 | 1.3 | 4.2 | – | – | > 100 | – | – | – |
| Cc1cc(Nc2ccccc2C(F)(F)F)n2ncnc2n1 | > 100 | > 100 | – | – | – | – | – | – | – |
| Cc1cc(Nc2ccc(OC(F)F)cc2)n2ncnc2n1 | 2.8 | 25 | 8.2 | – | – | – | – | – | – |
| Cc1cc(Nc2ccccc2F)n2ncnc2n1 | > 100 | > 100 | > 50 | – | – | – | – | – | – |
| Cc1cc(Nc2ccccc2C)n2ncnc2n1 | > 100 | > 100 | > 50 | – | – | – | – | – | – |
| Cc1cc(Nc2ccc(Br)c(C(F)(F)F)c2)n2ncnc2n1 | 0.45 | 1.5 | 2.6 | 14 | 2.17 | > 100 | – | – | – |
| Cc1cc(Nc2cccc(C(F)(F)F)c2)n2ncnc2n1 | 14 | 55 | 19 | 29 | 1 | – | – | – | – |
| Cc1cc(Nc2ccc(C)c(C)c2)n2ncnc2n1 | 0.35 | 4 | – | 77 | 0.383 | > 100 | – | – | – |
| Cc1cc(Nc2ccc3ccccc3c2)n2ncnc2n1 | – | – | – | 96 | 0.3 | – | 2000 | Non-toxic | inactive |
| Cc1cc(Nc2cc(C(F)(F)F)cc(C(F)(F)F)c2)n2ncnc2n1 | > 100 | > 100 | > 5 | – | – | – | – | – | – |
| Cc1cc(Nc2ccc(Cl)c(C(F)(F)F)c2)n2ncnc2n1 | 0.8 | 2.4 | > 5 | 13 | 2.17 | > 100 | – | – | – |
| Cc1cc(Nc2ccc([N+](=O)[O-])cc2)n2ncnc2n1 | 4.3 | 3.7 | – | – | – | – | – | – | – |
| Cc1cc(Nc2ccc(C#N)c(C(F)(F)F)c2)n2ncnc2n1 | 4.9 | 11 | 8.8 | 6.2 | 4.67 | – | – | – | – |
| Cc1cccc(Nc2cc(C)nc3ncnn23)c1 | 4.9 | > 100 | 37 | – | – | – | – | – | – |
| Cc1cc(Nc2ccccc2C#N)n2ncnc2n1 | > 100 | > 100 | 25 | – | – | – | – | – | – |
